This sample holds only a part of the variants without activity.
B1: tRNA (parent)
chain: CUCUCGGUAGCCAAGUUGGUUUAAGGCGCAAGACUUUAAUUUAUCACUACGAAAUCUUGAGAUCGGGCGUUCGACUCGCCCCCGGGAGAUUUUUUCCUCGAGCAA

Variants of: B1
Experiment: nonsense suppression (GFP-seq) (ratio to wild type); higher = more function; SUP4oc tRNA, yeast GFP reporter sort-seq
In short: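 To measure nonsense suppression, tRNA variants from a library carrying ~3% random mutations were integrated into the yeast genome alongside RFP and a GFP ochre reporter under galactose control. Growth took place in raffinose/galactose medium supplemented with 80 mg/L adenine, followed by sorting into GFP/RFP bins and Illumina sequencing of each bin (phred ≥30). For each variant with ≥100 reads and ≥30 cells, the bin median GFP/RFP values were weighted by its estimated cell share per bin and referenced to the unmutated parent tRNA.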

Going from A31G U63A to A9U U21G U22C, the nonsense suppression falls from 0.684 to no more than 0.026.

Compared with U58C A60C, C12U U16G is higher in nonsense suppression: 0.0568 for the first, 0.785 for the second.

First: U21C G32U U58C
Second: U8C G28C
The nonsense suppression of the first is lower: no more than 0.026 for the first, 0.0327 for the second.

G19C U22C C68U and C5U U21A cannot be ordered by nonsense suppression: no more than 0.026 for the first, no more than 0.026 for the second.

First: A9C U21C A24U U63A G69U
Second: U20C U21A
The nonsense suppression of the first is lower: no more than 0.026 for the first, 0.188 for the second.

C3A C5G U57C U70A C80A and G19U A23U C34A U63G cannot be ordered by nonsense suppression: no more than 0.026 for the first, no more than 0.026 for the second.

Compared with U4A A13C U70C C82U, C5A A60C is higher in nonsense suppression: no more than 0.026 for the first, 0.0331 for the second.

Compared with G25A G61A G84C, C12U A24U is higher in nonsense suppression: no more than 0.026 for the first, 0.118 for the second.

G10A G28C G61C and C3G C27U U57C G59A G61A cannot be ordered by nonsense suppression: no more than 0.026 for the first, no more than 0.026 for the second.

A33G U57A U76C and G10U G84A G86U cannot be ordered by nonsense suppression: no more than 0.026 for the first, no more than 0.026 for the second.

First: C34U A74C C79A
Second: C81U A87G
The nonsense suppression of the first is lower: no more than 0.026 for the first, 0.239 for the second.

Going from C29U U63C G85A to U16C G28A, the nonsense suppression rises from 0.849 to 1.06.

Compared with C5G A87U, G25C C68U is higher in nonsense suppression: no more than 0.026 for the first, 0.031 for the second.

U2A G19C and C5A A14U A33C U55C cannot be ordered by nonsense suppression: no more than 0.026 for the first, no more than 0.026 for the second.

Compared with A9G A30G, U20G A60G is higher in nonsense suppression: 0.466 for the first, 0.477 for the second.

Going from C11A A60C to G6A G78A, the nonsense suppression rises from no more than 0.026 to 0.037.

A31C C56G and C11A A33G C77A C81G cannot be ordered by nonsense suppression: no more than 0.026 for the first, no more than 0.026 for the second.

G25C A30G A33U and U21C U35A C64G G66C C72G cannot be ordered by nonsense suppression: no more than 0.026 for the first, no more than 0.026 for the second.

First: A9C A23G
Second: A31U A60C C75A
The nonsense suppression of the first is lower: 0.0661 for the first, 0.184 for the second.

First: U20A G28A
Second: C80A C82U
The nonsense suppression of the first is higher: 0.813 for the first, no more than 0.026 for the second.

First: A33G G61U
Second: A14U G25C C27U
The nonsense suppression of the first is higher: 0.119 for the first, no more than 0.026 for the second.

First: U17G U21A
Second: A23G A33C G66A
The nonsense suppression of the first is higher: 1.16 for the first, no more than 0.026 for the second.

Going from A60C C79U to G6A G19C G67C A87G, the nonsense suppression falls from 0.14 to no more than 0.026.

A23U C75A and A9G U22A U35G cannot be ordered by nonsense suppression: no more than 0.026 for the first, no more than 0.026 for the second.

Going from A30U A60G to A23G C34A, the nonsense suppression falls from 0.27 to no more than 0.026.

G19A A54G G67A and C11U A31G C77G cannot be ordered by nonsense suppression: no more than 0.026 for the first, no more than 0.026 for the second.

First: U21G U76C
Second: C3U C72G
The nonsense suppression of the first is higher: 0.861 for the first, no more than 0.026 for the second.

Compared with U55C G73U, U21G G28C is higher in nonsense suppression: 0.0422 for the first, 0.211 for the second.

Compared with C12G G25C C75A, C80G G84A is lower in nonsense suppression: 0.482 for the first, no more than 0.026 for the second.

C5A G59C and C3A G25C U63A cannot be ordered by nonsense suppression: no more than 0.026 for the first, no more than 0.026 for the second.

Compared with C12U U20G, A31G U63G is lower in nonsense suppression: 0.455 for the first, 0.0741 for the second.

First: U4C A60C
Second: A13G U21G C77G
The nonsense suppression of the first is higher: 1.04 for the first, no more than 0.026 for the second.

G15A G65A and A9C U21C A62C C77A cannot be ordered by nonsense suppression: no more than 0.026 for the first, no more than 0.026 for the second.

Compared with C3A A23G G25U C72A, G67A G85U is higher in nonsense suppression: no more than 0.026 for the first, 0.0862 for the second.

G61C G78A C79U and A33G U58A cannot be ordered by nonsense suppression: no more than 0.026 for the first, no more than 0.026 for the second.

U20C C56G and C1U U35A C77A G84U cannot be ordered by nonsense suppression: no more than 0.026 for the first, no more than 0.026 for the second.

G15A G26U and C12G A33U cannot be ordered by nonsense suppression: no more than 0.026 for the first, no more than 0.026 for the second.

Going from C5A G78C to C12U U76A, the nonsense suppression rises from no more than 0.026 to 0.244.

Compared with U4C C80U, G61C G67A is lower in nonsense suppression: 0.651 for the first, 0.0647 for the second.

Going from C3G U20C to G6U U70C, the nonsense suppression falls from 0.0788 to no more than 0.026.

Going from G28A A54C to C75A C82A, the nonsense suppression falls from 0.878 to 0.217.

Compared with A13G C27A C29G A33U U76C G86U, U63A is higher in nonsense suppression: no more than 0.026 for the first, 1.05 for the second.

From the RNAGym collection of RNA variant scans (doi:10.1101/gad.245936.114)
